Scp-1 inhibitor: Scp-1 (human) phosphatase inhibition. Q9GZU7. Recombinant Scp1, phosphopeptide, malachite green phosphate absorbance. inhibition, % at 20 µM. hit rate 0.88% among 340,000;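 active means inhibition above about 50% at 20 µM, limit read from the data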;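 further: plate controls were DMSO wells with enzyme for no effect and wells lacking enzyme for full effect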
Target sequence (Q9GZU7 76-261 limits assumed): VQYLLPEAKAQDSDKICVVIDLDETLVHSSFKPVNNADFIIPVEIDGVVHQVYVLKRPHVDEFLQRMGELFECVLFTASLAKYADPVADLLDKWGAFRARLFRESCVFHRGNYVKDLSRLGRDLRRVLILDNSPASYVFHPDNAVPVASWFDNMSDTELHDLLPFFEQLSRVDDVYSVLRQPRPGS
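Material: truncated SCP-1 phosphatase (76-261aa) / Buffer or medium: 50 mM Tris acetate pH 5.5, 0.005% Tween-20, 10 mM MgCl2 / Compound dosing: one concentration, 20 µM, with 1.0% DMSO / Incubation: 45 min room-temperature reaction, 5 min colour, 30 min stabiliser / Detection: colorimetric free-phosphate detection, absorbance 630 nm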
STEP inh: blocks human striatal-enriched tyrosine phosphatase. P54829. recombinant STEP, OMFP fluorogenic substrate, fluorescence. inhibition, % at 20 µM. hit rate 0.25% among 360,000. AID 588621;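 active means inhibition at 20 µM, scaled per plate between control wells, above about 37%, limit read from the data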;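 further: 0% = DMSO with enzyme and substrate and 100% = substrate only without enzyme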
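material = STEP tyrosine phosphatase | reagent = fluorogenic phosphatase substrate OMFP at 25 µM final | doses = single compound dose of 20 µM, 1% DMSO final | schedule = 20 min reaction, room temperature, in the dark | measured by = fluorescence, 480/540 nm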
CASP6 VEID inh: blocks human caspase-6 cleavage activity | P55212 | purified caspase-6, Z-VEID-R110 cleavage fluorescence | inhibition, % at 12.5 µM | hit rate 0.53% among 350,000 | AID 686996;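 active means mean inhibition across replicates at least about 35%, with every replicate also reaching that limit, limit read from the data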;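 further: 0% = median of neutral control wells and 100% = no fluorescence left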
Target sequence (P55212 24-179 limits assumed): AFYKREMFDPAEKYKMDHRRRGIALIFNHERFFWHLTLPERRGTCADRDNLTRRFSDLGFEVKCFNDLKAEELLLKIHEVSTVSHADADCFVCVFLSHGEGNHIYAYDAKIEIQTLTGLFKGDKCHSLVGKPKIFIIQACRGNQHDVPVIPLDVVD
Target sequence (P55212 194-293 limits assumed): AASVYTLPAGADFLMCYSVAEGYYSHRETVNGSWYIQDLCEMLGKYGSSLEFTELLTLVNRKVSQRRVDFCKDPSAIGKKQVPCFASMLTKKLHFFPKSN
LMPTP inh: LMPTP (human) inhibition; AID 651560; recombinant LMPTP-A, OMFP fluorogenic substrate, fluorescence intensity; hit rate 0.22% among 360,000; inhibition, % at 20 µM;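 active means compounds that cut the enzyme signal by at least half of the control window in the single-dose screen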;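 further: plate controls were DMSO wells with enzyme plus substrate for no effect and substrate without enzyme for full effect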
Target sequence (P24666 whole entry, looked up): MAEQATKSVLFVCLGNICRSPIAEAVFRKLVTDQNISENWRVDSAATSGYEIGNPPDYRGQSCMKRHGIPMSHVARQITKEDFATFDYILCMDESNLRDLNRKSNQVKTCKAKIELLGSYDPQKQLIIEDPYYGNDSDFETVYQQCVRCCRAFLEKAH
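Assay system: LMPTP-A, protein tyrosine phosphatase of low molecular weight / Medium: pH 6.0 Bis-Tris buffer with DTT and Triton X-100 / Schedule: 50 min enzyme reaction at room temperature, protected from light / Measured by: endpoint fluorescence intensity from OMFP dephosphorylation / Read-out basis: % inhibition relative to no-enzyme and uninhibited control wells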
DNMT1 block: blocks human DNA methyltransferase DNMT1 | P26358 | DNMT1 molecular beacon, Hinp1I cleavage, fluorescence | inhibition (reported as % activation of signal), % at 10 µM | hit rate 0.83% among 360,000; in the data active means inhibition above about 50%
SUMO1-SIM PPI: modulators of human SUMO1-mediated protein-protein interactions; inhibition, % at 20 µM; hit rate 0.33% among 360,000; P63165; AID 602429; SUMO1 binding to a labelled peptide, TR-FRET, 1 h; in the data active means inhibition above about 37%
Target sequence (P63165 whole entry, looked up): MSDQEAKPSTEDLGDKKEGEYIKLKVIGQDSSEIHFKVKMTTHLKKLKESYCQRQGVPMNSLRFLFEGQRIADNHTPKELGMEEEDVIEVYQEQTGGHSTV
Scp1 confirm: confirmation of human Scp-1 phosphatase inhibitors. shares compounds with Scp-1 inhibitor. recombinant SCP-1 catalytic domain, phosphate release, malachite green absorbance. inhibition, % at 20 µM. hit rate 61% among 2,500;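 further: plate controls were DMSO with enzyme for no effect and buffer wells lacking enzyme for full effect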
Scp-1 MG ctr: colorimetric interference in Scp-1 counter-screen; apparent inhibition (interference), % at 20 µM; shares compounds with Scp-1 inhibitor; 2,500 tested, under 10 active; Colorimetric interference counterscreen, malachite green absorbance 630 nm; AID 540313;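 further: compounds added after enzyme reaction finished so only phosphate colour detection is probed; plate controls were DMSO wells with completed Scp-1 reaction for no effect and substrate wells lacking enzyme for full effect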
Scp1 DSF: Scp-1 (human) binding by thermal shift | shares compounds with Scp-1 inhibitor | Recombinant SCP1, Sypro Orange thermal shift Tm | thermal shift relative to vanadate control, % at 40 µM | hit rate 25% among 1,500 | AID 540329;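 active means substances whose mean melting-temperature shift, as a percentage of the reference inhibitor's shift, reaches about 5.3%, limit read from the data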;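 further: 0% = Tm of DMSO wells and 100% = Tm with sodium orthovanadate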
Starred values were filed as active, the others as inactive; . = not tested or not shown. An excerpt weighted towards active compounds, which were near 1.7% of everything screened.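 How the source made its calls, unless noted: active means inhibition of at least 30% at 20 µM; inactive means the rest.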

SMILES	Scp-1 inhibitor	STEP inh	CASP6 VEID inh	LMPTP inh	DNMT1 block	SUMO1-SIM PPI	Scp1 confirm	Scp-1 MG ctr	Scp1 DSF
C[C@H](CO)N1C[C@H](C)[C@@H](CN(C)Cc2ccc(Cl)c(Cl)c2)Oc2c(NS(=O)(=O)c3cn(C)cn3)cccc2C1=O	59.1*	0.1	0.6	-1.6	-1.2	3.8	-7.4	-16.7	.
N=C1/C(=C\c2ccc(OC(=O)c3ccc(F)cc3)cc2)C(=O)N=C2SC(N3CCOCC3)=NN12	65.6*	2.5	3.7	0.7	8.2	-2.9	55.6*	-2.1	0.6
Cc1cc(Br)ccc1OCC(=O)NNC(=O)c1ccc(NC(=O)C2CC2)cc1	61.4*	-1.1	1.3	5.2	12.3	-1.1	8.8	-9.6	.
O=C(COc1coc(CN2CCN(c3ccc(F)cc3)CC2)cc1=O)Nc1ccccc1	1.4	-1.2	5.2	0.7	-2.7	3.6	.	.	.
Cc1cc2ccccn2c1C(=O)c1ccc(N/N=C/c2ccc(C(=O)O)cc2)c([N+](=O)[O-])c1	114.4*	99.4*	11.6	8.3	88.1*	103.7*	70.1*	-19.4	6.4*
CC1(OC(=O)C2CCCC2)C(=O)C=C2C=C(c3ccsc3)N(CCCCO)C=C2C1=O (stereo not given)	-11.4	0.3	.	0.6	-9.2	-9.5	.	.	.
O=C(O)c1cccc2cc(-c3ccccc3)oc(=O)c12	-13.2	1.6	2.1	-1.5	1.2	-7.0	.	.	.
CC(=O)c1ccc(S(=O)(=O)Oc2ccc(C(=O)O)cc2Cl)cc1	53.0*	-3.6	15.3	-0.7	24.8	3.9	24.1	-6.0	.
CC1CN(c2ccc([N+](=O)[O-])c(NCCOc3ccccc3)c2)CCN1 (stereo not given)	-0.8	9.6	.	1.9	-3.0	-18.7	.	.	.
NC(=O)c1c(NC(=O)C2CC=CCC2C(=O)O)sc2c1CCCCC2 (stereo not given)	58.2*	37.6	52.5*	1.4	19.9	28.1	70.9*	-1.9	0.4
CC(C)NC(=O)c1cc2c(=O)n3ccccc3nc2s1	64.5*	-4.0	-1.1	-0.4	-3.0	5.1	-18.8	-18.9	.
COc1cc(C#Cc2c(C=O)n(C)c3ccccc23)cc(OC)c1	-11.4	-4.4	-3.2	-0.2	-2.2	-6.8	.	.	.
O=C(N/N=C/c1cc([N+](=O)[O-])ccc1Cl)c1ccc2nc[nH]c2c1	54.7*	1.6	.	-0.7	2.9	19.5	28.1	-2.1	.
Cc1ccc(S(=O)(=O)N2CCCCC2)cc1C(=O)Nc1cccnc1	52.5*	2.4	18.0	-0.6	22.2	9.9	51.3*	-12.6	-12.6
Cc1ccc(CNc2c(C=O)c(=O)[nH]c3ccccc23)cc1	-7.3	1.1	-0.6	-0.7	0.9	5.6	.	.	.
O=Cc1ccc(OCc2cccc(C(F)(F)F)c2)cc1O	61.6*	8.3	.	2.9	-0.3	6.0	-22.7	-23.6	.
O=C(O)CCN1C(=O)/C(=C2\C(=O)N(Cc3ccc(F)cc3)c3ccccc32)SC1=S	88.2*	93.0*	-1.5	81.9*	4.2	14.4	61.4*	-17.0	8.8*
CSCCC(NS(=O)(=O)c1ccccc1F)C(=O)NCC(c1ccc(F)cc1)N1CCOCC1 (stereo not given)	-2.7	-0.6	-1.7	-0.6	1.4	3.9	.	.	.
COCc1c(C(=O)N2CCN(Cc3c(F)cccc3Cl)CC2)oc2ccccc12	52.7*	1.8	4.2	1.6	0.4	3.2	-7.8	-9.6	.
Cc1ccc(NC(=O)CSc2nc3[nH]ncc3c(=O)[nH]2)cc1Cl	58.2*	-2.9	3.5	0.2	-8.7	9.7	29.3	-12.9	.
COC(=O)c1cc2c(c3c4cc(C)ccc4n(S(=O)(=O)c4ccc(C)cc4)c13)C(=O)N(Cc1ccccc1)C2	.	.	-0.4	.	.	.	.	.	.
O=C(COC(=O)c1ccc(S(=O)(=O)NCc2ccco2)cc1)Nc1ccc(Cl)cn1	60.4*	4.3	46.1*	9.2	40.3	9.3	64.5*	-10.6	6.4*
COc1ccc(-n2c(Cc3cccn3C)nnc2SCC(=O)NCc2ccc(F)cc2)cc1	90.2*	-3.3	-2.9	-0.3	-0.1	5.5	-1.8	-7.9	.
Fc1ccccc1Sc1ccccc1CNC1=NCCN1	97.4*	-3.3	.	-1.4	0.1	2.2	84.0*	-14.8	-13.8
C/C(N)=C(/C#N)C(=O)CN1C(=O)NC(Cc2c[nH]c3ccccc23)C1=O (stereo not given)	65.3*	11.8	48.2*	7.0	17.2	11.1	59.9*	-11.2	2.2
SMILES	Scp-1 inhibitor	STEP inh	CASP6 VEID inh	LMPTP inh	DNMT1 block	SUMO1-SIM PPI	Scp1 confirm	Scp-1 MG ctr	Scp1 DSF
CCOP(=O)(OCC)C(Nc1ccc(C)cc1)c1ccco1 (stereo not given)	31.8	2.4	0.5	-0.3	-0.8	-0.5	.	.	.
O=C(NCCN1CCNC1=O)C1CCC(=O)N(Cc2ccccc2F)C1 (stereo not given)	-7.1	-2.9	1.6	-2.2	2.5	3.8	-16.6	-16.2	.
COc1ccc2c3c([nH]c2c1)[C@@H](CO)N(C(=O)c1ccccc1)CC31CN(Cc2cccnc2)C1	.	.	-1.8	.	.	.	.	.	.
CC1CC(CC(=O)Nc2nc(-c3ccccc3)cs2)C(=O)O1 (stereo not given)	-3.9	3.4	-3.9	-1.5	8.4	2.0	-10.5	-4.9	.
COc1cc(/C=c2\sc3nc(=O)c(-c4ccccc4)nn3c2=O)ccc1OCCC(C)C	-7.4	-1.4	.	1.8	-1.9	3.8	.	.	.
COc1ccc(N2CC(C(=O)Nc3nc4ccc(F)cc4s3)CC2=O)c(OC)c1 (stereo not given)	-4.5	0.6	2.9	-0.2	-5.1	2.6	7.0	-7.3	.
O=C(COC(=O)c1ccc(Cl)c(S(=O)(=O)N2CCCC2)c1)NCc1ccccc1	50.2*	9.7	6.1	7.4	11.7	4.8	40.9*	-4.0	-0.7
COc1ccc(-n2c(C)cc(/C=C/c3nc(O)c([N+](=O)[O-])c(=O)[nH]3)c2C)cc1	65.5*	3.0	62.1*	16.1	44.3	8.8	59.3*	-17.5	4.7
Cn1cnnc1SCCNS(=O)(=O)c1ccccc1	2.6	-4.8	.	-1.4	0.0	2.0	.	.	.
Cc1ccc(S(=O)(=O)CCC(=O)OCC(=O)N2CCc3ccccc32)cc1	59.8*	-0.7	0.7	-0.1	0.1	6.0	-9.0	-10.1	.
CN1CCN(c2ccc(S(=O)(=O)N3CCCCC3)cc2NC(=O)COc2ccc([N+](=O)[O-])cc2)CC1	11.2	-0.4	-1.8	3.1	-10.1	-27.0	.	.	.
CCCCC1(C)OC(=O)C(=Cc2ccc(-c3ccc(Cl)c(C(=O)O)c3)o2)C(=O)O1 (stereo not given)	59.5*	11.1	12.4	0.0	36.6	16.7	44.6*	-12.0	-27.6

High-throughput results: PubChem BioAssay, several laboratories
